Screening results: PubChem BioAssay, several laboratories
MT1-MMP act inh – blockers of MT1-MMP proenzyme processing, primary screen, HT1080 RFP-PRO-GFP cells, GFP/RFP fluorescence | GFP/RFP ratio change, % at 20 µM | Matrix metalloproteinase-14 (Homo sapiens), P50281 | GFP/RFP ratio fluorescence, overnight; percent of plate control window, DMSO zero | 0.061% of 360,000 active;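 active means GFP/RFP ratio change of at least 30% with cell ATP level not reduced by more than half and red fluorescence within 50% of control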
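Test system: HT1080 RFP-PRO-GFP cells; Benchmarks: DMSO and RFP-L50D-GFP cell wells; Timing: cells overnight before dosing, compound overnight, 37 °C, 5% CO2; Compound: one 20 µM compound dose with 1% DMSO; Read-out: GFP/RFP fluorescence ratio.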
SKN-1 inh – suppressors of acrylamide-induced Pgst-4::GFP reporter in worms, primary screen, SKN-1 inhibitor project, whole organism, uHTS, GFP/RFP fluorescence ratio, strain VP596. C. elegans VP596 Pgst-4::GFP/RFP ratio, 24 h. inhibition, % at 21.8 µM. 0.49% of 360,000 active. AID 624304, 2012;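 active means interference check ratio from 0.5 to 1.5 plus GFP to RFP signal ratio inhibition reaching or exceeding a fixed threshold, cut at about 30% in these data, passing the limit was not always enough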
Arr AP2 block – inhibitors of beta-arrestin/AP2 binding, primary screen, biochemical, GPCR trafficking, flow cytometry; beta-arrestin 1 C-terminal peptide binding to AP2 beta2-adaptin appendage (human); FITC-arrestin peptide / GST-AP2 beads; AP2 beta2 appendage carries R879A mutation; inhibition, % at 10 µM; 0.31% of 340,000 active; AID 504490, 2011;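 active means inhibition above a set limit, near 3 SD of compounds lacking own fluorescence, cut at about 54% in these data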;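 further: plate controls were DMSO wells for no effect and 5 µM unlabelled arrestin peptide for full effect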
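Assay system: GST-AP2 R879A bound to glutathione beads, E. coli-expressed; Medium: PBS with 0.05% Tween 20 and 0.1% BSA; Also added: fluorescein-tagged arrestin peptide at 50 nM final; Timing: 12 min plus 1 h, RT; Measured by: flow cytometry, FL1 (488/535 nm); Evaluation: percent drop in bead-associated FITC signal.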
Rin1 Abl inh – inhibitors of Rin1-Abl protein binding, primary screen, biochemical, TR-FRET | 0.4% of 360,000 active | inhibition, % at 7.35 µM | Tyrosine-protein kinase ABL1 (Homo sapiens) + Ras and Rab interactor 1 (Homo sapiens), …; in the data active means inhibition above about 5%, passing the limit was not always enough
Tb MetRS inh – T. brucei MetRS inhibitors, primary screen, biochemical, luminescence | AID 624268, 2012 | 0.4% of 360,000 active | purified T. brucei MetRS, ATP depletion, Kinase-Glo luminescence | methionyl-tRNA synthetase (Trypanosoma brucei brucei) | inhibition, % at 11.9 µM;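 active means inhibition above a per-plate cutoff of the control wells' mean inhibition plus 3 SD, cut at about 5.5% in these data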;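 further: 0% = DMSO wells median and 100% = median of wells with control inhibitor compound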
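technique = Kinase-Glo luminescence, ATP depletion format | system = purified MetRS (methionyl-tRNA synthetase) enzyme from Trypanosoma brucei | timing = 15 min preincubation, 2 h reaction, all 25 °C | evaluation = percent inhibition versus plate control medians | dosing = single dose, 11.9 µM final nominal, 0.9% final DMSO | also added = substrates ATP, L-methionine and bulk Escherichia coli tRNA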
Rin1 Abl conf – Rin1-Abl binding inhibitor retest, confirmation, biochemical, TR-FRET; AID 602124, 2011; inhibition, % at 7.35 µM; 49% of 1,300 active; purified proteins; shares compounds with Rin1 Abl inh
GFP quench – GFP fluorescence inhibitors and quenchers, artefact control for Rin1-Abl interaction inhibitor project, biochemical; shares compounds with Rin1 Abl inh; inhibitors/quenchers counterscreen; inhibition, % at 6.75 µM; 8.5% of 1,300 active;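 further: ABL1-eGFP fusion protein alone without its partner RIN1-SBP; 0% = protein with vehicle and 100% = wells lacking protein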
GFP quench DR – GFP fluorescence inhibitors and quenchers, dose response, artefact control for Rin1-Abl interaction inhibitor project, biochemical | shares compounds with Rin1 Abl inh | GFP fluorescence interference/quenching counterscreen | AID 602182, 2012 | IC50, µM | 230 tested, under 10 active; call rule not given here;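 further: ABL1-eGFP fusion protein alone without its RIN1 binding partner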
TbMetRS confirm – T. brucei MetRS inhibitors, confirmation, biochemical, luminescence; inhibition, % at 11.9 µM; 93% of 1,400 active; shares compounds with Tb MetRS inh; T. brucei MetRS enzyme, luminescence (ATP depletion); AID 624412, 2012; in the data active means inhibition above about 7%
Jurkat tox – Jurkat T cell cytotoxicity, cytotoxicity control for T. brucei MetRS inhibitor project, luminescence, high throughput | shares compounds with Tb MetRS inh | Jurkat cells viability, ATP luminescence | inhibition, % at 8.3 µM | AID 624413, 2012 | 12% of 1,400 active; in the data active means inhibition above about 15%;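 further: 0% = vehicle and 100% = reference inhibitor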
Tb MetRS inh FP – T. brucei MetRS inhibitors, orthogonal assay for T. brucei MetRS inhibitor project, biochemical, fluorescence polarization | 44% of 1,400 active | purified T. brucei MetRS | shares compounds with Tb MetRS inh | inhibition, % at 11.9 µM; in the data active means inhibition above about 17%;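 further: 0% = vehicle wells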
* = called active by the depositor; x = no result shown. A selection: hits, their analogues and other compounds. The true share with any hit is near 1.6%. Unless noted, no stated cut-off is given here; in the data, active means inhibition above about 6.5%; inactive means the rest.

SMILES	MT1-MMP act inh	SKN-1 inh	Arr AP2 block	Rin1 Abl inh	Tb MetRS inh	Rin1 Abl conf	GFP quench	TbMetRS confirm	Jurkat tox	Tb MetRS inh FP	others
Cn1ncnc2c(=O)n(C)c(=O)nc1-2	-27	-2	1	29*	40*	48*	1	21*	87*	5	GFP quench DR=>68
COc1ccc(C(=O)C2CCCN(CC3CCCCC3)C2)cc1OC (centres undefined)	0	17	x	1	-1	x	x	x	x	x
C[C@H](CO)N1C[C@H](C)[C@@H](CN(C)C(=O)Oc2ccc3ccccc3c2)OCc2cn(nn2)CCCC1=O	4	-2	x	1	0	x	x	x	x	x
CCN(CC)C(=O)c1ccc(NC(=O)c2cc(S(=O)(=O)N3CCCCCC3)ccc2OC)cc1	-3	17	4	86*	0	90*	0	x	x	x	GFP quench DR=>68
CC(=O)OC1C(O)C2=C3C4(C)C1C(C)(C)C(=O)CC4C3(O)C(OC(C)=O)C1(CC1C)C2=O (centres undefined)	-3	-18	x	x	0	x	x	x	x	x
COc1cc(O)c2c(c1)/C=C/C[C@H](O)[C@H](O)C(=O)CCC[C@H](C)OC2=O	-28	-1	x	0	0	x	x	x	x	x
CCC(C)NC(=O)c1c(N)n(CCCOC)c2nc3ccccc3nc12 (centres undefined)	-19	17	8	27*	5.7*	2	-1	5	4	0
O=C1CN=C(c2ccccc2)c2cc(Br)ccc2N1Cc1cc(=O)n2ccccc2n1	-2	7	-6	0	0	x	x	x	x	x
CCC(C)NC(=O)c1c(N)n(Cc2ccc3c(c2)OCO3)c2nc3ccccc3nc12 (centres undefined)	-25	20	2	8.5*	6.3*	0	0	4	0	5
CCC1C(c2cc(OC)c(OC)c(OC)c2)c2cc3c(cc2OC1N1CCCC1)OCO3 (centres undefined)	9	-9	31	1	0	x	x	x	x	x
CCOC(=O)[C@]12Cc3cc(OC)ccc3[C@H]1N(C1CCCCC1)C(=O)c1ccccc12	-15	-3	x	x	-1	x	x	x	x	x
COc1ccccc1N1CCN(Cc2ccc(F)cc2)CC1	2	7	x	1	0	x	x	x	x	x
CCOC(=O)[C@]12Cc3cc(Cl)ccc3[C@H]1N(C1CCCCC1)C(=O)c1ccccc12	-13	2	x	x	-1	x	x	x	x	x
NNC(=O)CN1C(=O)CN=C(c2ccccc2)c2cc(Br)ccc21	-3	-7	22	5	22*	x	x	3	1	6
CCCCn1c(NS(=O)(=O)c2ccccc2)c(C(=O)OCC)c2nc3ccccc3nc21	-2	-1	28	8	13*	x	x	4	10	-1
